Bioassay records: PubChem, several laboratories
TDP2 absorb = blocks human TDP2 phosphodiesterase activity. AID 720702. inhibition, % at 12.8 µM. O95551. recombinant TDP2, T5PNP hydrolysis, p-nitrophenol absorbance 415 nm. hit rate 0.34% among 370,000;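 active = inhibition above the mean of all tested compounds plus 3 SD, set per campaign, cut at about 25% in these data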
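test system = human TDP2 enzyme | input = TDP2 enzyme at 120 nM final | medium = 50 mM Tris-HCl pH 7.5 with Mg2+, KCl, DTT, BSA | also added = T5PNP substrate, 5 mM | times = 2 h at 37 °C | technique = epi absorbance | benchmarks = high control without enzyme, low control DMSO plus TDP2 | replication = each compound tested once, singlicate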
Casp6 inh = blocks human caspase-6 cleavage activity; P55212; purified caspase-6, Z-VEID-R110 cleavage fluorescence; inhibition, % at 12.5 µM; hit rate 0.53% among 350,000; AID 686996;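 active = mean inhibition across replicates at least about 35%, with every replicate also reaching that limit, limit read from the data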
UHRF1 binding = blocks human UHRF1 binding to methylated DNA. Q96T88. UHRF1 binding to methylated oligo, TR-FRET. inhibition, % at 4.4 µM. hit rate 0.75% among 370,000;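 also: UHRF1 SRA domain binding a hemimethylated CpG hairpin DNA probe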
NSD2 inh = NSD2 (human) methyltransferase inhibition; AID 743445; hit rate 0.54% among 310,000; O96028; inhibition, % at 12.5 µM; NSD2 peptide methylation, AlphaScreen, 120 min; in the data active = inhibition above about 50%
Target sequence (O96028 whole entry, looked up): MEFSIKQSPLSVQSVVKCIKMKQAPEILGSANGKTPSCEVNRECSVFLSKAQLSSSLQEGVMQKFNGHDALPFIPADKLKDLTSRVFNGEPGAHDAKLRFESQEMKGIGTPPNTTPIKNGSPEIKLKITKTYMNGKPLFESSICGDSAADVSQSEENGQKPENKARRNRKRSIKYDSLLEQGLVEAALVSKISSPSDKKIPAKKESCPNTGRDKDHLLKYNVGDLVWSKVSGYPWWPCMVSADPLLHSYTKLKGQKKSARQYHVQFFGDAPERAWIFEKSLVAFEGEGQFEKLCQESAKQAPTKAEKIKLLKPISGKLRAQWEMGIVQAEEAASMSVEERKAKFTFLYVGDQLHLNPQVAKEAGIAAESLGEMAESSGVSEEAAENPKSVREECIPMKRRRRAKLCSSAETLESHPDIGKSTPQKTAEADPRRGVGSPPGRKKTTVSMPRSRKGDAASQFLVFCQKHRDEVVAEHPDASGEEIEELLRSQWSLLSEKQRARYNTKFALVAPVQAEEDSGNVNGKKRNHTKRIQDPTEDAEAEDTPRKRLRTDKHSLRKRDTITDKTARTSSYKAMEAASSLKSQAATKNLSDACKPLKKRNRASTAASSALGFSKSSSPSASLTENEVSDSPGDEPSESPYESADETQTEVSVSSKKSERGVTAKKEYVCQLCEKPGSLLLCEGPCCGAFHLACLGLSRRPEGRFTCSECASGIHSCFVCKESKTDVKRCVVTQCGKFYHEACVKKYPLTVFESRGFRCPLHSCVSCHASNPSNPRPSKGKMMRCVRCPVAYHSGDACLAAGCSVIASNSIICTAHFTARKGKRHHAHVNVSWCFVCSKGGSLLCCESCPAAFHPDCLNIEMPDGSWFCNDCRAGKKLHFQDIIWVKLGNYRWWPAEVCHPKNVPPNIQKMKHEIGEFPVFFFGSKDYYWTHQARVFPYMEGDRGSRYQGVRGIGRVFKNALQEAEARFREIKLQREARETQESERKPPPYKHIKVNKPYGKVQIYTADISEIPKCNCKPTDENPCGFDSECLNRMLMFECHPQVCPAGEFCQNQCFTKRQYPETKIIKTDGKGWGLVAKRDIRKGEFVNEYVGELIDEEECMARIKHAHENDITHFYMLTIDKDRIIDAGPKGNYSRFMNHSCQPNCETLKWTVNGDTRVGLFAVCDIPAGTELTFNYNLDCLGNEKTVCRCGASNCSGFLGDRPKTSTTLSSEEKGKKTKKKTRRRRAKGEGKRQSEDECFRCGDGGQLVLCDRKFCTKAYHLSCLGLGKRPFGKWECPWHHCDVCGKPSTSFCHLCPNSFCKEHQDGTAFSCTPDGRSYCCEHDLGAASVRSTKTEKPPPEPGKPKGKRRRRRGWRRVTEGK
MBD2 DNA inh = inhibitors of human MBD2 binding to methylated oligonucleotide. TR-FRET. AID 686964. inhibition, % at 4.4 µM. hit rate 0.31% among 370,000; in the data active = inhibition above about 13%
LEDGF integ inh = blocks HIV-1 LEDGF/p75-dependent DNA integration; TR-FRET IN-LEDGF/p75 DNA integration, Eu/Cy5; inhibition, % at 3.7 µM; hit rate 0.64% among 370,000;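 active = inhibition above the screen-wide mean plus 3 SD, cut at about 13% in these data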;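 also: signal is the Cy5 over europium emission ratio at 671 and 618 nm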
UHRF1 DNA bind = UHRF1 methyl-oligo binding inhibition as MBD2 counter-screen; AID 720530; shares compounds with MBD2 DNA inh; UHRF1 binding to methylated oligonucleotide, TR-FRET; inhibition, % at 4.4 µM; hit rate 25% among 1,000;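 also: UHRF1 SRA domain binding a labeled hemimethylated CpG hairpin DNA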
MBD2 DBD conf = MBD2-DBD methyl-DNA binding inhibition, TR-FRET confirmation | TR-FRET MBD2-DBD binding to methylated oligonucleotide | AID 720531 | hit rate 26% among 1,000 | inhibition, % at 4.4 µM | shares compounds with MBD2 DNA inh; in the data active = inhibition above about 14%
Numbers stand for hits; n = inactive; x = no result shown. In the library only some 1.9% were active in any assay of this set; here they are far more common. Rule as the data show it, unless noted: active = inhibition above about 21%; inactive = the rest.

SMILES	TDP2 absorb	Casp6 inh	UHRF1 binding	NSD2 inh	MBD2 DNA inh	LEDGF integ inh	UHRF1 DNA bind	MBD2 DBD conf
O=C(/C=C/c1cccc(Br)c1)N1CCN(c2ccccn2)CC1	n	n	35	x	14	n	n	n
C[C@H](CO)N1C[C@H](C)[C@@H](CN(C)S(=O)(=O)c2ccccc2)OCc2ccccc2-c2ccccc2C1=O	x	n	x	x	x	x	x	x
C[N+]1(CC(=O)NNc2c3ccccc3nc3ccccc23)CCOCC1	n	n	28.8	n	40.0	n	34.5	30.6
COc1ccc(CNC(=O)c2ccc(-n3ccnc3)c3ccoc23)cc1OC	n	n	23	n	14	n	n	n
CC(=O)Nc1ccccc1O	n	n	n	x	n	n	x	x
O=C(Nc1c[nH]c(=O)[nH]c1=O)c1ccc2c(c1)C(=O)N(c1cccc([N+](=O)[O-])c1)C2=O	n	n	n	n	n	n	x	x
C[C@@H]1CN([C@@H](C)CO)C(=O)c2cc(NC(=O)Nc3ccc(C(F)(F)F)cc3)ccc2O[C@@H]1CN(C)C(=O)Nc1ccc2c(c1)OCO2	x	n	x	x	x	x	x	x
CC(C)(C)C(=O)Nc1cc(S(=O)(=O)N2CCCCC2)ccc1N1CCCCC1	n	n	n	n	14.2	n	n	n
COC(=O)C[C@@H]1C[C@H]2c3cc(NC(=O)NC4CCCC4)ccc3O[C@H]2[C@@H](CO)O1	x	n	x	x	x	x	x	x
O=C(C[C@H]1CC[C@@H](NC(=O)Nc2ccccc2F)[C@H](CO)O1)NCc1ccccc1	x	n	x	x	x	x	x	x
O=C(C[C@@H]1CC[C@@H]2NC[C@@H](O)COC[C@H]2O1)N1CCc2ccccc2C1	x	n	x	x	x	x	x	x
Cc1ccccc1CC1(CO)CCCN(C(=O)CCN2CCCO2)C1 (stereo not drawn)	n	n	n	n	16	n	n	n
O=C(C[C@H]1C[C@H]2c3cc(NC(=O)c4ccc5c(c4)OCO5)ccc3O[C@H]2[C@H](CO)O1)NCCc1ccccc1	x	n	x	x	x	x	x	x
C[C@@H]1CCCCO[C@@H](CN(C)C(=O)c2ccncc2)[C@H](C)CN([C@@H](C)CO)C(=O)c2cc(NC(=O)c3ccccc3)ccc2O1	x	n	x	x	x	x	x	x
O=C(CSc1nc2[nH]c(=O)cc(O)c2s1)Nc1nccs1	n	n	n	n	n	n	x	x
COc1cccc(NC(=O)N(C)C[C@H]2Oc3cc(/C=C/c4ccccc4)ccc3S(=O)(=O)N([C@H](C)CO)C[C@H]2C)c1	x	n	x	x	x	x	x	x
O=C(N/N=C/c1cc2c(cc1Cl)OCO2)c1ccccn1	n	n	n	n	n	n	x	x
Cc1ccc(Nc2nc(-c3ccc(F)cc3)cs2)nc1	n	n	n	n	n	n	x	x
O=C(/C=C/c1ccc2ccccc2c1)c1ccoc1	n	x	n	n	20.4	n	n	n
CNC[C@H]1Oc2ccc(NC(=O)CCC(F)(F)F)cc2C(=O)N([C@H](C)CO)C[C@@H]1C	x	n	x	x	x	x	x	x
CN1C(=O)c2cc(NC(=O)C3CCOCC3)ccc2OC[C@H]2O[C@@H](CC(=O)NCc3ccc4c(c3)OCO4)CC[C@H]21	x	n	x	x	x	x	x	x
Cc1cccc(-n2c(C)c(C)c3c(N)ncnc32)c1	n	n	n	n	n	n	x	x
CCOC(=O)c1cnc2c(ccc3ccccc32)c1NCCCN(C)C	n	n	n	n	20	n	n	26
O=C(O)C1CC(=O)N(c2ccc(F)cc2)C1 (stereo not drawn)	n	x	n	n	n	n	x	x
O=C(OCc1cc(=O)n2ccsc2n1)c1ccccc1O	n	n	n	n	n	n	x	x
SMILES	TDP2 absorb	Casp6 inh	UHRF1 binding	NSD2 inh	MBD2 DNA inh	LEDGF integ inh	UHRF1 DNA bind	MBD2 DBD conf
COc1ccc(Cl)cc1NC(=S)N1CCC(c2ccc(C)cc2)C1 (stereo not drawn)	n	n	n	n	22.8	n	n	n
CNC12CCc3cc(OC)c(OC)c(c31)-c1cc3c(cc1C2)OCO3 (stereo not drawn)	n	n	30	x	23	n	n	n
O=C(CSCc1ccccc1)Nc1ccc(F)c(F)c1	n	x	n	n	16	n	n	n
O=C1CC(c2ccc(S(=O)(=O)N3CCN(c4ccccc4)CC3)cc2)CN1 (stereo not drawn)	n	x	n	n	32	n	n	n
CCCCCCN1CCN(C2CN(Cc3ccccc3)S(=O)(=O)C2)CC1 (stereo not drawn)	n	n	n	x	n	n	x	x
COC(=O)C1C(c2ccccc2)C=CC(c2ccccc2)C1C(=O)O (stereo not drawn)	n	n	n	n	44	n	n	n
COc1ccc(CNC(=O)CCS(=O)(=O)c2ccc3c(c2)oc(=O)n3C)cc1	n	n	n	n	39.2	n	n	n
CN1C2=N[C@@H](c3ccccc3)CC(=O)N2/C(=C\c2ccccc2)[C@H]1c1ccccc1	n	x	31.2	n	22.0	n	n	n
CCOC(=O)Cn1cc(CN2CCS(=O)(=O)N(Cc3ccccc3)C(C(=O)OC)C2)nn1 (stereo not drawn)	n	x	n	x	13.8	n	n	n
Cc1ccc(S(=O)(=O)Nc2cccc3c2O[C@@H](CN(C)Cc2ccc(-c4ccccc4)cc2)[C@H](C)CN([C@@H](C)CO)C3=O)cc1	x	n	x	x	x	x	x	x
Nc1nc(SCC(=O)N2CCN(c3ccc(F)cc3)CC2)n[nH]1	n	n	n	n	48	n	n	n
COc1cc2sc3cc(NCC[C@@H]4CCCN4C)ccc3c(=O)c2cc1OC	n	n	n	x	18	n	n	22
O=C(OCc1cc(=O)n2ccsc2n1)c1ccccc1NCCO	n	n	29	n	31	n	n	n
COC(=O)[C@H]1[C@H](c2ccccc2)[C@H](C(=O)OC)O[C@H]1c1ccccc1	n	n	n	n	n	n	x	x
Cc1ccc(C(=O)O)cc1-c1ccc(/C=C2/NC(=O)N(c3ccccc3)C2=O)o1	n	x	43	n	14	n	30	n
COC(=O)CSc1nnc(CNC(=O)c2ccc(S(=O)(=O)N(C)C)cc2)n1C	n	n	n	n	n	n	x	x
CCCC(=O)Nc1ccc(NC(=O)CCc2ccccc2)cn1	n	x	n	x	69	n	n	n
O=C(C1CCCC1)N1CCCCN2[C@H](CO)[C@H](c3ccc(C#CC4CC4)cc3)[C@@H]2C1	x	n	x	x	x	x	x	x
COC(=O)[C@]12C[C@H](CC(=O)NCc3cccc(C(F)(F)F)c3)C(=O)N(Cc3cccc4ccccc34)C1=C[C@H](C(C)(C)C)O[C@@H]2C	n	x	n	x	25	n	n	n
CCC(=O)N(CCC(Cc1ccccc1)c1ccco1)Cc1ccco1 (stereo not drawn)	n	n	n	n	n	n	x	x
